Reference: ChEMBL document CHEMBL4190381, “Biofilm inhibition and anti-Candida activity of a cationic lipo-benzamide molecule with twin-nonyl chain” (Bioorg Med Chem Lett, 2018)
Converted amounts (≈) assume the structure as drawn. The source made the active and inactive calls. No cut-off for these calls is given here.

Experiments:
[1] = system: Candida albicans; test: Antifungal activity against Candida albicans ATCC 90028 planktonic cells assessed as inhibition of fungal growth incubated for 48 hrs by broth microdilution assay; type: functional; details: for MIC80: ATCC 90028, 48 h
Procedure, shortened: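 Broth microdilution against planktonic C. albicans ATCC 90028. MIC is the lowest concentration giving […] relative to the growth control. Percent inhibition is taken against an untreated growth control and plotted versus concentration.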

[2] = system: Candida albicans; test: Inhibition of adhesion of Candida albicans ATCC 90028 on polystyrene surface up to 25 ug/ml incubated for 90 mins by MTT assay; type: functional, organism-based
Procedure, shortened: (§1)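 1x10^6 C. albicans ATCC 90028 cells allowed to grow and adhere in polystyrene-coated 96-well wells; compound added at different time points to cover adhesion, biofilm formation or mature biofilm stages. Inhibition quantified by MTT metabolic assay against untreated growth control. BIC80 and BEC80 taken as concentrations giving 80% inhibition of formation or of mature biofilm respectively.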

[3] = system: Candida albicans; test: Antifungal activity against Candida albicans DSY294 assessed as inhibition of fungal growth incubated for 48 hrs by broth microdilution assay; type: functional; details: DSY294, 48 h
Procedure, shortened: (§2)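 Broth microdilution against planktonic Candida cultures, with fluconazole as reference antifungal. MIC read as lowest concentration giving […] relative to a growth control without compound. Percentage inhibition versus growth control was plotted against concentration.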

[4] = system: Candida parapsilosis; test: Antifungal activity against Candida parapsilosis MTCC 7043 assessed as inhibition of fungal growth incubated for 48 hrs by broth microdilution assay; type: functional; details: Lodderomyces parapsilosis, MTCC 7043, 48 h; procedure, shortened: as §2
[5] = system: Candida albicans; test: Antifungal activity against Candida albicans Gu4 assessed as inhibition of fungal growth incubated for 48 hrs by broth microdilution assay; type: functional; details: Gu4, 48 h; procedure, shortened: as §2
[6] = system: Candida albicans; test: Antibiofilm activity against Candida albicans ATCC 90028 grown on polystyrene surface assessed as inhibition of biofilm formation added immediately after cell adhesion by MTT assay; type: functional; procedure, shortened: as §1
[7] = system: Candida albicans; test: Antifungal activity against Candida albicans DSY296 assessed as inhibition of fungal growth incubated for 48 hrs by broth microdilution assay; type: functional; details: DSY296, 48 h; procedure, shortened: as §2
[8] = system: Candida albicans; test: Antifungal activity against Candida albicans SC5314 assessed as inhibition of fungal growth incubated for 48 hrs by broth microdilution assay; type: functional; details: SC5314, 48 h; procedure, shortened: as §2
[9] = system: Nakaseomyces glabratus; test: Antifungal activity against Candida glabrata MTCC 3814 assessed as inhibition of fungal growth incubated for 48 hrs by broth microdilution assay; type: functional; details: MTCC 3814, 48 h; procedure, shortened: as §2
[10] = system: Candida tropicalis; test: Antifungal activity against Candida tropicalis MTCC 9038 assessed as inhibition of fungal growth incubated for 48 hrs by broth microdilution assay; type: functional; details: MTCC 9038, 48 h; procedure, shortened: as §2
[11] = system: Pichia kudriavzevii; test: Antifungal activity against Candida krusei MTCC 9215 assessed as inhibition of fungal growth incubated for 48 hrs by broth microdilution assay; type: functional; details: MTCC 9215, 48 h; procedure, shortened: as §2
[12] = system: Candida albicans; test: Antibiofilm eradication activity against Candida albicans ATCC 90028 grown on polystyrene surface assessed as inhibition of mature biofilm formation added 24 hrs after biofilm maturation and measured after 48 hrs by MTT assay; type: functional; procedure, shortened: as §1
[13] = system: Candida albicans; test: Antifungal activity against Candida albicans Gu5 assessed as inhibition of fungal growth incubated for 48 hrs by broth microdilution assay; type: functional; details: Gu5, 48 h; procedure, shortened: as §2
[14] = system: Candida albicans; test: Toxicity in Candida albicans ATCC 90028 planktonic cells assessed as induction of morphological changes at 3.1 ug/ml incubated for 24 hrs by scanning electron Microscopy; type: organism-based
Procedure, shortened: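 C. albicans ATCC 90028 cells incubated 24 h with 3.1 µg ml-1 compound. Surface morphology examined by scanning electron microscopy at 2500X and 5000X magnification against untreated cells.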

[15] = system: Candida albicans; test: Antibiofilm activity against Candida albicans ATCC 90028 grown on polystyrene surface assessed as inhibition of biofilm formation at 1.56 to 25 ug/ml added immediately after cell adhesion by bright-field microscopy; type: functional, organism-based
Procedure, shortened: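 1x10^6 C. albicans ATCC 90028 cells allowed to adhere and grow in polystyrene 96-well wells; compound at 1.56, 3.12, 6.25, 12.5 and 25 µg ml-1; biofilm examined microscopically against an untreated growth control.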

[16] = system: Candida albicans; test: Toxicity in Candida albicans ATCC 90028 planktonic cells assessed as induction of protein release at 12.5 ug/ml incubated for 1 hr by spectrophotometry; type: organism-based
Procedure, shortened: (§3)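 C. albicans cells incubated with increasing compound concentrations. Supernatant OD260 (nucleic acids) and OD280 (proteins) recorded to quantify macromolecule release on lysis.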

[17] = system: Candida albicans; test: Inhibition of adhesion of Candida albicans ATCC 90028 on polystyrene surface at 12.5 ug/ml incubated for 90 mins by MTT assay; type: functional; details: ATCC 90028, 1.5 h
Procedure, shortened: (§4)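 C. albicans ATCC 90028 cells adhered to polystyrene wells with test compound. Adhesion is quantified by MTT metabolic assay and expressed as percent inhibition versus an untreated growth control. Fluconazole is the reference, tested up to 25 µg ml-1.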

[18] = Safety index, ratio of HC90 for hemolytic activity in human erythrocytes to MIC for antifungal activity against Candida albicans ATCC 90028 planktonic cells; type: toxicity, cell-based
[19] = system: Candida albicans; test: Toxicity in Candida albicans ATCC 90028 planktonic cells assessed as induction of nucleic acids release at 12.5 ug/ml incubated for 1 hr by spectrophotometry; type: organism-based; procedure, shortened: as §3
[20] = system: Candida albicans; test: Inhibition of adhesion of Candida albicans ATCC 90028 on polystyrene surface incubated for 90 mins by MTT assay; type: functional, organism-based; procedure, shortened: as §4
[21] = system: Erythrocyte; test: Hemolytic activity in human erythrocytes assessed as induction of hemolysis incubated for 1 hr by spectrophotometry; type: cell-based
Procedure, shortened: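 Human erythrocytes incubated with a range of concentrations. Released hemoglobin is measured spectrophotometrically and expressed as percent hemolysis. 1% Triton X-100 gives 100% lysis, and a buffer-treated sample is the negative control. HC90 is the concentration lysing 90% of RBCs.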

Compound | growth inhibition (GI) [1] | MIC80 [1] | MIC80 [3] | MIC80 [4] | MIC80 [5] | MIC80 [7] | MIC80 [8] | MIC80 [9] | MIC80 [10] | MIC80 [11] | MIC80 [13] | further results
CCCCCCCC[N+](C)(CCCCCCCC)CCNC(=O)c1ccc(OC)cc1.[I-] | Dose-dependent effect | ≤ 6.2 µg/mL |  |  |  |  |  |  |  |  |  | 
OC(Cn1cncn1)(Cn1cncn1)c1ccc(F)cc1F [FLUCONAZOLE] |  | 4 µg/mL (≈ 13.1 µM) | 4 µg/mL (≈ 13.1 µM) | 2 µg/mL (≈ 6.53 µM) | 4 µg/mL (≈ 13.1 µM) | 128 µg/mL (≈ 418 µM) | 2 µg/mL (≈ 6.53 µM) | 4 µg/mL (≈ 13.1 µM) | 4 µg/mL (≈ 13.1 µM) | 64 µg/mL (≈ 209 µM) | 128 µg/mL (≈ 418 µM) | inhibition [2]: inactive; inhibition [6]: inactive; inhibition [12]: inactive
CCCCCCCCCC[N+](C)(CCCCCCCCCC)CCNC(=O)c1ccc(OC)cc1.[I-] | Dose-dependent effect | ≤ 6.2 µg/mL |  |  |  |  |  |  |  |  |  | 
CCCCCCCCCCC[N+](C)(CCCCCCCCCCC)CCNC(=O)c1ccc(OC)cc1.[I-] | Dose-dependent effect | ≤ 3.1 µg/mL |  |  |  |  |  |  |  |  |  | 
CCCCCCCCC[N+](C)(CCCCCCCCC)CCNC(=O)c1ccc(OC)cc1.[I-] | Dose-dependent effect | 3.1 µg/mL | 1.5 µg/mL | 1.5 µg/mL | 3.1 µg/mL | 1.5 µg/mL | 1.5 µg/mL | 1.5 µg/mL | 0.7 µg/mL | 1.5 µg/mL | 3.1 µg/mL | Activity [14]: Non-Toxic; Activity [15]: Active; Activity [16]: Non-Toxic; MBIC80 [6]: 3.12 µg/mL; inhibition at 12.5 µg/mL [17]: 90%; selectivity ratio [18]: 4; Activity [19]: Non-Toxic; inhibition [20]: Dose-dependent effect; HC90 [21]: 12.5 µg/mL; MBEC80 [12]: 12.5 µg/mL
